Source: ChEMBL document CHEMBL1137736, “Substituted quinolinyl chalcones and quinolinyl pyrimidines as a new class of anti-infective agents” (Eur J Med Chem, 2009)
Values after ≈ are worked out from the molar mass of the structure shown. Active and inactive are the calls of the source. No cut-off for these calls is given here.

Legend:
[1] = system: Mycobacterium tuberculosis; assay: Antitubercular activity against Mycobacterium tuberculosis H37Rv after 4 weeks by serial twofold dilution method; format: functional
How it was run: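 Serial twofold dilutions of a 1.0 mg/mL DMSO stock were incorporated into Middlebrook 7H10 agar slants with OADC. H37Rv grown on Lowenstein–Jensen medium was harvested in N-saline with 0.05% Tween-80 and dispersed with glass beads into a single-cell suspension. The working inoculum was 2 107 cfu/mL. MIC was the lowest concentration giving complete growth inhibition.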

Plasmodium falciparum = assay: Antimalarial activity as inhibition of schizont maturation against Plasmodium falciparum NF54 after 36 - 40 hrs; format: functional
How it was run: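 P. falciparum NF-54 kept in RPMI-1640 with 25 mM HEPES, 1% D-glucose, 0.23% sodium bicarbonate and 10% heat-inactivated human serum. Compounds tested in duplicate at 0.25–[…] in 96-well microassay with parasitized cells, 37 C, candle jar, 36–40 h. Giemsa-stained smears scored for ring maturation to schizonts. MIC is lowest concentration blocking complete schizont maturation.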

[2] = Cytotoxicity against mouse BMDM cells after 5 days by MTS assay; format: cell-based; settings: 120 h
How it was run: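 Mouse bone-marrow-derived macrophages plated at 10^5 cells/well in DMEM with antibiotics, 10% FBS, 15% (v/v) L-929 conditioned supernatant and non-essential amino acids. After compound exposure, incubated 5 days at 37 C, 5% CO2. MTS added and A490 read after 2 h, with DMSO wells as 100% survival. Toxic means 50% inhibition at 10-fold the MIC.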

Vero = assay: Cytotoxicity against african green monkey Vero cells after 24 hrs by MTS assay; format: cell-based; settings: chlorocebus sabaeus
How it was run: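 VERO cells seeded at 10^4 cells/well in MEM with antibiotics and 10% FBS, incubated 24 h (37 C, 5% CO2). Medium then replaced by 5% FBS, antibiotic-free medium with compound or DMSO for 24 h. MTS added and A490 read after 2 h, with DMSO wells as 100% survival. Toxic means 50% inhibition at 10-fold the MIC.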

Row | Compound | MIC ([1]; 672 h) | MIC (Plasmodium falciparum) | MIC [1] | Activity [2] | Activity (Vero)
1 | COc1cc(-c2cc(-c3ccc(Nc4ccnc5cc(Cl)ccc45)cc3)nc(N)n2)cc(OC)c1OC | 12.5 µg/mL (≈ 24.3 µM) | inactive | – | – | –
2 | COc1ccc(-c2cc(-c3ccc(Nc4ccnc5cc(Cl)ccc45)cc3)nc(N)n2)cc1 | – | 2 µg/mL (≈ 4.41 µM) | inactive | – | –
3 | Nc1nc(-c2ccc(Nc3ccnc4cc(Cl)ccc34)cc2)cc(-c2cccnc2)n1 | – | 1 µg/mL (≈ 2.35 µM) | inactive | – | –
4 | COc1cccc(/C=C/C(=O)c2ccc(Nc3ccnc4cc(Cl)ccc34)cc2)c1OC | 3.12 µg/mL (≈ 7.01 µM) | inactive | – | Non-toxic | Non-toxic
5 | O=C(/C=C/c1ccc(Cl)cc1)c1ccc(Nc2ccnc3cc(Cl)ccc23)cc1 | 6.25 µg/mL (≈ 14.9 µM) | inactive | – | – | –
6 | CSc1ccc(-c2cc(-c3ccc(Nc4ccnc5cc(Cl)ccc45)cc3)nc(N)n2)cc1 | – | 1 µg/mL (≈ 2.13 µM) | inactive | – | –
7 | CC(C)c1ccc(-c2cc(-c3ccc(Nc4ccnc5cc(Cl)ccc45)cc3)nc(N)n2)cc1 | 6.25 µg/mL (≈ 13.4 µM) | 1 µg/mL (≈ 2.15 µM) | – | – | –
8 | Nc1nc(-c2ccc(Nc3ccnc4cc(Cl)ccc34)cc2)cc(-c2ccco2)n1 | 12.5 µg/mL (≈ 30.2 µM) | inactive | – | – | –
9 | CCN(CC)CCCC(C)Nc1ccnc2cc(Cl)ccc12 (stereo unspecified) [CHLOROQUINE] | – | 0.125 µg/mL (≈ 0.391 µM) | – | – | –
10 | NC(=O)c1cnccn1 [PYRAZINAMIDE] | 50 µg/mL (≈ 406 µM) | – | – | Non-toxic | Non-toxic
11 | COc1ccc(OC)c(/C=C/C(=O)c2ccc(Nc3ccnc4cc(Cl)ccc34)cc2)c1 | 3.12 µg/mL (≈ 7.01 µM) | inactive | – | Non-toxic | Non-toxic
